Screens from PubChem.
In the library only some 2.3% were active in any assay of this set; here they are far more common.
TRPC4 PAM: allosteric potentiators of mouse TRPC4 channel | Q9QUQ5 | HEK293 TRPC4beta/mu-opioid, DAMGO EC20, Fluo-4 Ca2+ flux; hits give high values | B-score at 10 µM | hit rate 0.42% among 310,000 | AID 2227;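 active = B-score of calcium response area above 5 SD of library B-scores, with initial fluorescence ratio within 5 SD of library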
Target sequence (Q9QUQ5 whole entry, looked up): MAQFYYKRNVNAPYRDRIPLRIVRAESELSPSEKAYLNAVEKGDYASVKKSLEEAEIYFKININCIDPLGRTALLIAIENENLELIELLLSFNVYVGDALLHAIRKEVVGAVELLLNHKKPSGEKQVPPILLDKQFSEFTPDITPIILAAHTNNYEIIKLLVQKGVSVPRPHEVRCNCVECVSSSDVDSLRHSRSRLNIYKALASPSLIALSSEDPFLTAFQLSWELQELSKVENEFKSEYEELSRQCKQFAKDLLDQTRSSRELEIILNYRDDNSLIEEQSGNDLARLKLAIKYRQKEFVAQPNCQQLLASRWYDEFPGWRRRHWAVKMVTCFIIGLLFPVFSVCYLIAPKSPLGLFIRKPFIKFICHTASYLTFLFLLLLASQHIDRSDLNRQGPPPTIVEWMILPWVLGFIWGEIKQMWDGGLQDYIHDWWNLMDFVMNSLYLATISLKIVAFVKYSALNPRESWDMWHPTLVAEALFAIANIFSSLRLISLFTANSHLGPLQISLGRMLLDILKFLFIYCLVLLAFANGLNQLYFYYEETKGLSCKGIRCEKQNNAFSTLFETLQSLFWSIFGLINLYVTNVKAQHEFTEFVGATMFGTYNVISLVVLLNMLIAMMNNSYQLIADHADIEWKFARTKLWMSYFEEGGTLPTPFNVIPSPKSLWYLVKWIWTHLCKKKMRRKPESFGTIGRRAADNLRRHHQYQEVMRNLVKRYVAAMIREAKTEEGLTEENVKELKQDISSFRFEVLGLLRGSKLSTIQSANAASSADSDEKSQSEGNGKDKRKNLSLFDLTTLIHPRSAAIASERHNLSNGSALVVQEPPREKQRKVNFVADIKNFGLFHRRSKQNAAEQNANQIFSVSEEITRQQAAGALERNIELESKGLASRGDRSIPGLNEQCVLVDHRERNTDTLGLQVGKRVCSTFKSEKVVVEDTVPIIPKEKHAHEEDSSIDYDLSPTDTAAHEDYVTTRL
TRPC4 agonist: activators of mouse TRPC4 channel; hit rate 0.49% among 310,000; HEK293 TRPC4beta/mu-opioid, Fluo4 calcium fluorescence; hits give high values; Q9QUQ5; B-score at 10 µM; AID 2237;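 active = B-score above 5 SD of library B-scores, and initial fluorescence ratio not above library mean plus 5 SD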;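 also: positive B-score marks a calcium rise read as TRPC4 activation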
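Test system: HEK293 cells stably co-expressing mouse TRPC4beta and mu-opioid receptor | Schedule: Fluo4 dye loading 45 min at room temperature, 110 s recording | Measured by: Kinetic Fluo4 calcium fluorescence, 5 s baseline at 1 Hz | Evaluation: B score of integrated ratio | Controls: Buffer (low) and maximal DAMGO (high)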
TRPC6 act: activates the mouse TRPC6 cation channel | Q61143 | HEK293-TRPC6 membrane potential dye fluorescence; hits give high values | B-score at 10 µM | hit rate 0.13% among 310,000 | AID 2550;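 active = B-score of the integrated fluorescence ratio above library mean plus 3 SD, and starting fluorescence ratio within library mean plus 5 SD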;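 also: higher score means more depolarization so channel activation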
TRPC6 inh: mouse TRPC6 channel inhibition. Q61143. hit rate 1.1% among 310,000. AID 2553. B-score at 10 µM. HEK293-TRPC6, membrane potential dye, ACh-evoked depolarization; hits give low values;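 active = B-score under library mean minus 3 SD, initial fluorescence not abnormally high, positive integrated signal ratio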;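 also: B-score derived from integrated fluorescence ratio over the kinetic read; more negative B-score means stronger inhibition of depolarization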
TRPC4 inh: TRPC4 (mouse) channel inhibition; Q9QUQ5; HEK293 TRPC4beta/mu-opioid, DAMGO-evoked Fluo4 calcium flux; hits give low values; B-score at 10 µM; hit rate 0.39% among 300,000; AID 2247;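 active = B-score over 3 SD under the library average, no early fluorescence shift, positive overall ratio signal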
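Material: HEK293 cells with stable TRPC4beta plus mu-opioid receptor expression / Probe or stimulus: DAMGO in two steps, submaximal then maximal / Compound: single concentration per test compound / Technique: kinetic Fluo4 fluorescence imaging of calcium influx / Read-out: per-well B score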
TRPC4 sel inh 2: mouse TRPC4 off-target activity of TRPC6 inhibitors, second screen | shares compounds with TRPC6 inh | HEK293 TRPC4/MOR, membrane potential dye fluorescence; channel activated by saturating DAMGO dose | inhibition, % at 10 µM | hit rate 42% among 920;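 active = compounds whose fluorescence signal differed from control wells by over 3 SD, either direction, in both duplicate plates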
TRPC4 spec: mouse TRPC4 off-target activity of TRPC6 inhibitors | activity change, negative = inhibition, % at 10 µM | hit rate 61% among 920 | HEK293 TRPC4/mu-opioid, membrane potential fluorescence | shares compounds with TRPC6 inh;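 active = rise or fall in signal beyond 3 SD of buffer-only wells in both replicate plates, either sign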;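 also: integrated kinetic ratio of fluorescence range over baseline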
HEK293 MPD ctr 2-1: second counter-screen for TRPC6 inhibitors: parental HEK293 cells; AID 2779; hit rate 31% among 920; parental HEK293 membrane potential dye fluorescence; maximal acetylcholine challenge after compound addition; shares compounds with TRPC6 inh; signal change vs control, % at 10 µM;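 active = membrane potential signal moving either way by over 3 SD of the maximum-effect control, in both duplicate plates, meaning non-specific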
HEK293 MPD ctr-1: checks TRPC6 inhibitor effects in parental HEK293 cells. shares compounds with TRPC6 inh. parental HEK293 membrane potential dye fluorescence. membrane potential signal change, % at 10 µM. hit rate 60% among 920. AID 2780;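 active = membrane potential signal shifting up or down by more than 3 SD of buffer-only wells, on both duplicate plates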
HEK293 MPD ctr-2: checks TRPC6 modulator effects in parental HEK293 cells; shares compounds with TRPC6 inh; membrane potential dye fluorescence; membrane potential signal change, % at 10 µM; hit rate 51% among 2,400;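 active = membrane potential signal moves up or down beyond 5 SD from buffer-only wells, on both duplicate plates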
HEK293 MPD ctr 2-2: second counter-screen for TRPC6 modulators: effect in parental HEK293 cells; shares compounds with TRPC6 inh; membrane potential dye fluorescence; after compound, maximal acetylcholine stimulation; inhibition, % at 10 µM; hit rate 14% among 2,400; AID 488926;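 active = membrane potential signal drops by more than 5 SD from the mean control signal, in both duplicate plates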
TRPC4/MOR mod: selectivity of TRPC6 modulators against mouse TRPC4; shares compounds with TRPC6 inh; HEK293 TRPC4/mu-opioid, membrane potential fluorescence; percent change from control (negative = decrease, positive = increase), % at 10 µM; hit rate 69% among 2,400; AID 488927;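 active = membrane potential signal moved up or down beyond 5 SD of buffer control wells, in both duplicate plates, actives on both sides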
TRPC4/MOR inh 2: mouse TRPC4 off-target activity of TRPC6 modulators, second screen. shares compounds with TRPC6 inh. HEK293 TRPC4/mu-opioid, membrane potential dye fluorescence; stimulated with maximal-effect DAMGO. inhibition, % at 10 µM. hit rate 55% among 2,400. AID 488928;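 active = drop in membrane potential signal beyond 5 SD of the control wells in both duplicate plates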;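 also: TRPC4 counter screen for TRPC6 hits run under conditions tuned for TRPC6 not TRPC4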
TRPC6 inh conf: mouse TRPC6 inhibitor confirmation. AID 488960. inhibition, % at 10 µM. HEK293-TRPC6, membrane potential dye, ACh-evoked depolarization. shares compounds with TRPC6 inh. hit rate 43% among 3,300;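 active = fluorescence ratio falls more than 5 SD below the full-stimulation control mean, in both duplicate runs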;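 also: integrated fluorescence ratio of peak minus minimum over baseline after agonist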
TRPC6 act confirm: mouse TRPC6 activator confirmation; hit rate 11% among 2,800; AID 488961; activation, % at 10 µM; shares compounds with TRPC6 inh; HEK293-TRPC6 membrane potential dye fluorescence, FDSS;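 active = ratio signal rise beyond 5 SD above unstimulated control wells' mean, seen in both duplicate runs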
Hits are given with their value; i = inactive; nt = no result shown.

SMILES	TRPC4 PAM	TRPC4 agonist	TRPC6 act	TRPC6 inh	TRPC4 inh	HEK293 MPD ctr-2	HEK293 MPD ctr 2-2	TRPC4/MOR mod	TRPC4/MOR inh 2	TRPC6 inh conf	TRPC6 act confirm	others
CCOc1ccc(NC(=O)CSc2nnc(N)s2)c([N+](=O)[O-])c1	i	i	i	i	i	nt	nt	nt	nt	nt	nt
CC(C)C[C@@H](COc1ccccc1)N1CCN(CCc2ccccc2)CCC1=O	i	i	i	i	nt	nt	nt	nt	nt	nt	nt
Cc1cc2c(n1-c1ccc(Br)cc1)CC(C)(C)CC2=O	i	i	i	i	i	nt	nt	nt	nt	nt	nt
N=c1c(C(=O)NC2CCCCC2)cc2c(=O)n3ccccc3nc2n1Cc1ccccc1	i	i	i	-8.04	i	-141.5%	i	-36.5%	50.5%	46.5%	i
Cc1ccc(S(=O)(=O)N2CCN(C(=O)C3=COCCO3)CC2)cc1C	i	i	i	-7	i	nt	nt	nt	nt	i	i	TRPC4 sel inh 2=i;TRPC4 spec=-0.7%;HEK293 MPD ctr 2-1=i;HEK293 MPD ctr-1=i
COC(=O)c1ccccc1NC(=O)NC1CC1	i	i	i	i	i	nt	nt	nt	nt	nt	nt
COc1ccc(NC(=O)COc2ccccc2C(=O)NCC(c2ccccc2)N(C)C)cc1Cl (stereo unspecified)	i	45	i	-5.26	i	i	i	i	85.5%	48.0%	i
N=c1c2ccccc2nc2n1CCCCCCCCCCC2	i	i	i	-7.61	i	nt	nt	nt	nt	i	nt	TRPC4 sel inh 2=50.0%;TRPC4 spec=17.1%;HEK293 MPD ctr 2-1=253.5%;HEK293 MPD ctr-1=18.3%
OC(CN1CCN(Cc2ccc3c(c2)OCO3)CC1)c1c[nH]c2ccccc12 (stereo unspecified)	i	i	i	i	i	nt	nt	nt	nt	nt	nt
COc1ccc2c(c1)c(C)cc[n+]2Cc1ccccc1	i	i	i	-5.2	i	-260%	i	-48%	52%	48%	i
COc1ccc(Cn2c(=O)oc3ccc(C)cc32)cc1	i	i	i	i	i	nt	nt	nt	nt	nt	nt
CC(=O)NCC1CCCN(Cc2cn(-c3ccccc3)nc2-c2ccc3c(c2)OCO3)C1 (stereo unspecified)	i	i	i	i	i	nt	nt	nt	nt	nt	nt
c1ccc(Nc2nc(N3CCCCC3)nc(N3CCNCC3)n2)cc1	30	i	i	-5.57	i	i	i	14.5%	58.5%	55.0%	nt
COc1ccccc1CNC1CCCc2ccccc21 (stereo unspecified)	i	i	i	-7.43	i	nt	nt	nt	nt	64.8%	nt	TRPC4 sel inh 2=i;TRPC4 spec=19.9%;HEK293 MPD ctr 2-1=i;HEK293 MPD ctr-1=9.1%
CC(C)c1cc(=O)oc2c3c4c(cc12)CCCN4CCC3	i	i	i	-5.15	i	640.0%	i	-127.0%	39.0%	i	i
N=c1c(C(=O)NCCc2ccccc2)cc2c(=O)n3ccccc3nc2n1CCCN1CCOCC1	i	i	i	i	i	nt	nt	nt	nt	nt	nt
Cc1cc(C)n(C(=O)CNC(=O)c2cccc(Br)c2)n1	i	i	i	-5.8	i	i	i	i	i	i	i
CC(=O)Nc1ccc(/C=N/NC(=O)c2cccc(S(=O)(=O)N3CCOCC3)c2)cc1	i	i	i	i	i	nt	nt	nt	nt	nt	nt
